Published values of several laboratories.
Each line is one published result; the experiments were not run side by side. ≈ marks a conversion by molar mass, not a printed value.
Organism: Staphylococcus epidermidis
Read-out: microbial growth

| SMILES | test | test system | setting | quantity | value |
| --- | --- | --- | --- | --- | --- |
| CN[C@H](CC(C)C)C(=O)N[C@H]1C(=O)N[C@@H](CC(N)=O)C(=O)N[C@H]2C(=O)N[C@H]3C(=O)N[C@H](C(=O)N[C@H](C(=O)O)c4cc(O)cc(O)c4-c4cc3ccc4O)[C@H](O)c3ccc(c(Cl)c3)Oc3cc2cc(c3O[C@@H]2O[C@H](CO)[C@@H](O)[C@H](O)[C@H]2O[C@H]2C[C@](C)(N)[C@H](O)[C@H](C)O2)Oc2ccc(cc2Cl)[C@H]1O |  |  | clinical isolate | MIC | 0.78 µg/mL (≈ 0.538 µM) |
| C=C[C@]1(C)C[C@@H](OC(=O)CS[C@@H]2C[C@H]3CC[C@@H](C2)N3C)[C@]2(C)[C@H](C)CC[C@]3(CCC(=O)[C@H]32)[C@@H](C)[C@@H]1O |  |  | clinical isolate | MIC90 | 0.0625 µg/mL (≈ 0.121 µM) |
| Cc1ccc2[nH]nc(-c3nnc(Nc4ccc(C)c(C)c4)s3)c2c1 |  | ATCC12228 |  | MIC | 172 µg/mL (≈ 512 µM) |
| CCn1cc(C(=O)O)c(=O)c2cc(F)c(N3CCNCC3)cc21 |  |  | clinical isolate | MIC | 0.2 µg/mL (≈ 0.626 µM) |
| Cc1ccc2[nH]nc(-c3nnc(Nc4ccc(Cl)c(Cl)c4)s3)c2c1 |  | ATCC12228 |  | MIC | 187 µg/mL (≈ 498 µM) |
| CN[C@H](CC(C)C)C(=O)N[C@H]1C(=O)N[C@@H](CC(N)=O)C(=O)N[C@H]2C(=O)N[C@H]3C(=O)N[C@H](C(=O)N[C@H](C(=O)O)c4cc(O)cc(O)c4-c4cc3ccc4O)[C@H](O)c3ccc(c(Cl)c3)Oc3cc2cc(c3O[C@@H]2O[C@H](CO)[C@@H](O)[C@H](O)[C@H]2O[C@H]2C[C@](C)(N)[C@H](O)[C@H](C)O2)Oc2ccc(cc2Cl)[C@H]1O | broth dilution |  | clinical isolate | MIC50 | 1 µg/mL |
| Cc1ccc2[nH]nc(-c3nnc(Nc4ccc(F)cc4Cl)s3)c2c1 |  | ATCC12228 |  | MIC | 118 µg/mL (≈ 328 µM) |
| Cc1c2c(nn1C)CSCc1cc(n(C)n1)CSc1cc(c3ccccc3c1)OCCCc1c(C(=O)O)n(C)c3c-2c(Cl)ccc13 | broth dilution |  | clinical isolate | MIC50 | 12.5 µM |
| CC[C@H]1OC(=O)[C@H](C)[C@@H](O[C@H]2C[C@@](C)(OC)[C@@H](O)[C@H](C)O2)[C@H](C)[C@@H](O[C@@H]2O[C@H](C)C[C@H](N(C)C)[C@H]2O)[C@](C)(O)C[C@@H](C)/C(=N\OCOCCOC)[C@H](C)[C@@H](O)[C@]1(C)O |  | MRSE | clinical isolate | MIC90 | > 128 µg/mL |
| CNC(C)C1CCC(N)C(OC2C(N)CC(N)C(OC3OCC(C)(O)C(NC)C3O)C2O)O1 (stereo not shown) | broth dilution |  |  | MIC | 1 µg/mL (≈ 2.09 µM) |
